In ChEMBL document CHEMBL4513216, “Probing the Open Global Health Chemical Diversity Library for Multistage-Active Starting Points for Next-Generation Antimalarials” (ACS Infect Dis, 2020):

Assay: Toxicity liver stage against HepG2, at 10uM
Format: cell-based
Parameters: test concentration 10 uM, cell line HepG2-A16-CD81EGFP
Settings: human, HepG2-A16-CD81EGFP cells; read-out: INHIBITION
Summary of the method: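 Uninfected HepG2-A16-CD81EGFP cells, 3 × 10^3 per well, 1536-well, plated on prespotted compound at 10 μM final, parasite-free screening media added to match infected plates; puromycin 10 μM positive, DMSO 0.5% negative; run in parallel with 48 h PbLuc assay at 37 °C, 5% CO2; viability by CellTiter-Glo luminescence, normalized to controls.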

Going from `O=C1NC[C@H]2CN(C3CCOCC3)CCN12` to `CC(=O)N(C)Cc1cncc(C2CCCN2C2CCOCC2)n1` (stereo unspecified), the cytotoxicity at 10 µM falls from -1.95% to -5.34%.

Going from `Cc1n[nH]c2c1C(c1cc(F)cc(F)c1)SCC(=O)N2` (stereo unspecified) to `COc1cc(F)cc2sc(NC(=O)COCC3CCCO3)nc12` (stereo unspecified), the cytotoxicity at 10 µM falls from 2.03% to -5.07%.

First: O=C(Nc1nc[nH]n1)c1cc(-c2ccc(F)cc2)n[nH]1
Second: COc1ccc2c(ccn2CC(=O)Nc2n[nH]c(CC(C)C)n2)c1
The cytotoxicity at 10 µM of the first is higher: -5.4% for the first, -6.19% for the second.

Compared with `CCN1C(=O)C[C@@H]2[C@@H]1CCN2S(=O)(=O)c1ccccc1`, `Cc1cc(CN2CC[C@H]3[C@H]2CCN3S(C)(=O)=O)oc1C` is lower in cytotoxicity at 10 µM: 2.55% for the first, -1.69% for the second.

Going from `CN(C)CCCNC(=O)c1ccc(Cl)cc1Cl` to `CC(C)(C)C(=O)NCCNCc1ccc(Cl)c2cccnc12`, the cytotoxicity at 10 µM rises from -21% to -11.4%.

First: Cc1ncsc1CN1CC[C@H]2C[C@H](c3ccncn3)O[C@@H]2C1
Second: CNCC(=O)N1CCCC(c2ccnc(Nc3cnccn3)n2)C1 (stereo unspecified)
The cytotoxicity at 10 µM of the first is higher: 4.87% for the first, -11.6% for the second.

Compared with `Cc1cc(NC(=O)Cn2ncc(Br)c2C)no1`, `Cc1cc(CNc2cccc(Cl)c2C)no1` is lower in cytotoxicity at 10 µM: 4.12% for the first, -2.4% for the second.

Going from `Cc1noc(C)c1S(=O)(=O)N(C)Cc1nn(C)c(Cl)c1Cl` to `COCC1CN(Cc2c(C)noc2C)Cc2ccnn2C1` (stereo unspecified), the cytotoxicity at 10 µM falls from -6.01% to -89.3%.

Going from `O=C(NCCc1cc(N2CCOCC2)nc(NC2CC2)n1)C1CCCO1` (stereo unspecified) to `CC(Cc1ccco1)NC(=O)Nc1ccc(N2CCOCC2)nc1` (stereo unspecified), the cytotoxicity at 10 µM falls from 2.61% to 0.813%.

Going from `COCCC(=O)N1CCC(c2cc3ncc(C)nc3[nH]2)CC1` to `O=C(CCc1cccnc1)N1CCC(c2cnccn2)CC1`, the cytotoxicity at 10 µM falls from -8.86% to -10.4%.

First: COc1ccc(C(=O)N2C[C@@H](c3ccccc3)[C@@H]3NCCCC[C@@H]32)cc1
Second: O=C(c1ccccc1)N1CCN(CC2CCOc3ccccc3C2)CC1 (stereo unspecified)
The cytotoxicity at 10 µM of the first is lower: -23.3% for the first, -0.966% for the second.

Compared with `COCCOCC(=O)N1C[C@@H]2CC[C@H](Oc3ccccc3F)[C@@H]2C1`, `NC(=O)CC1CCN(Cc2ccccc2OCC(F)(F)F)CC1` is higher in cytotoxicity at 10 µM: -1.96% for the first, -0.535% for the second.

First: COc1ncccc1C(Cc1ccsc1)NC(=O)Cn1cccnc1=O (stereo unspecified)
Second: Cn1cc(NC(=O)NCc2ccsc2)ccc1=O
The cytotoxicity at 10 µM of the first is higher: -5.47% for the first, -10.2% for the second.

First: CN(C)S(=O)(=O)N1CCCC(c2cccc(Cc3ccccc3F)n2)C1 (stereo unspecified)
Second: CN(C)C(=O)Cc1ccccc1NCc1cccc(F)c1F
The cytotoxicity at 10 µM of the first is higher: 40.4% for the first, 9.03% for the second.

Compared with `Cc1ncc(CNC(=O)Cc2ccc(Cl)cc2)c(C2CCCN2C)n1` (stereo unspecified), `COc1ccc(Cc2ncc3c(n2)CN(C(=O)CO)C3)cc1` is higher in cytotoxicity at 10 µM: -0.696% for the first, 0.624% for the second.

Going from `CCOc1ccc(C(=O)CC(SC2CCCCC2)C(=O)O)cc1` (stereo unspecified) to `O=C(CN1CCC[C@H]1C(=O)O)NCCOc1cccc(Cl)c1`, the cytotoxicity at 10 µM falls from 6.73% to -22.6%.

Going from `Cc1csc(CNc2cnc3c(c2)c(C)nn3C)n1` to `Cc1cc(C)c(CNc2ncnc3c2cnn3C)c(=O)[nH]1`, the cytotoxicity at 10 µM rises from 0.739% to 8.63%.

Going from `Cc1nc(C(C)C)sc1C(C)N(C)C(=O)c1ccc(=O)n(C)c1` (stereo unspecified) to `Cn1cc(C(=O)N2CCOc3cc(F)ccc32)ccc1=O`, the cytotoxicity at 10 µM falls from 1.46% to -2.55%.

Going from `c1ccc2nc(N3CCCC3)c(NCc3nnc4n3CCC4)nc2c1` to `Cc1cnn(CC2CN(c3cnc4ccccc4n3)CCO2)c1` (stereo unspecified), the cytotoxicity at 10 µM falls from 6.9% to 2.02%.

First: COCCNC(=O)NC1CCN(c2cnn(C)c2)C1 (stereo unspecified)
Second: Cc1ccc(C(=O)N2CC[C@@H](N(C)C)[C@@H]2Cc2cnn(C)c2)cn1
The cytotoxicity at 10 µM of the first is higher: 6% for the first, -73.4% for the second.

Compared with `O=C(c1cc2c([nH]c1=O)CCC2)N1CCCC1c1cccnc1` (stereo unspecified), `O=C1CCc2cc(-c3csc(CCN4CCCC4=O)n3)ccc2N1` is lower in cytotoxicity at 10 µM: -5.79% for the first, -6.64% for the second.

Compared with `CSc1ccc(CNC2CCN(CCc3ccncc3)CC2)cc1`, `Cc1ccc2nc(C3CCCN3Cc3cccc(CCN)c3)[nH]c2c1` (stereo unspecified) is higher in cytotoxicity at 10 µM: -8.14% for the first, -7.01% for the second.

First: Cc1ccc(CNCCS(=O)(=O)N2CCOCC2)cc1C
Second: CCOc1ccc(CCCC(=O)N2CC[C@H](NC(C)=O)C2)cc1C
The cytotoxicity at 10 µM of the first is higher: 1.41% for the first, -16% for the second.

Compared with `Cc1nc(CNC(=O)[C@@H]2CCCN2C(=O)OC(C)(C)C)cs1`, `CCCNC(=O)CNc1ccc(C(=O)N2CCCCC2C)cc1C` (stereo unspecified) is lower in cytotoxicity at 10 µM: -0.602% for the first, -7.67% for the second.

Going from `Cc1nc(CNCC2CCCN2c2cccnn2)oc1C` (stereo unspecified) to `Cc1nnc(CN2CCOC(c3ccc(Cl)c(Cl)c3)C2)o1` (stereo unspecified), the cytotoxicity at 10 µM rises from -3.31% to -1.11%.

Compared with `COC(=O)Cc1cccc(NC(=O)Cc2ccon2)c1`, `CCc1nc(C)c(C(=O)N(C)Cc2cnn(-c3cccc(OC)c3)c2)s1` is higher in cytotoxicity at 10 µM: -2.93% for the first, 11.7% for the second.

Compared with `CC1CCN(S(=O)(=O)N2CCn3cccc3C2C)CC1` (stereo unspecified), `COC1CCN(S(=O)(=O)N2CCCC(c3cccc(C(=O)O)c3)C2)CC1` (stereo unspecified) is higher in cytotoxicity at 10 µM: -0.224% for the first, 1.83% for the second.

Going from `Cc1ccc2c(c1)C(NC1CCN(C)CC1)CCCO2` (stereo unspecified) to `O=C(CN1CCN(CC2CCOc3ccccc3C2)CC1)N1CCCC1` (stereo unspecified), the cytotoxicity at 10 µM rises from -8.2% to -4.02%.

Going from `CC(O)CCN(C)c1nc2ccccc2c(=O)[nH]1` (stereo unspecified) to `CCn1nc(C)c(CNC(=O)C2COc3ccccc3C2)c1C` (stereo unspecified), the cytotoxicity at 10 µM falls from 12.6% to 9.39%.

Going from `Cc1cc(C)c(C(=O)N2CCc3c(ncn3CCc3ccccc3)C2)[nH]1` to `Cc1cc(C)c(S(=O)(=O)Nc2ccccc2CC(F)(F)F)cc1C(=O)O`, the cytotoxicity at 10 µM falls from 7.13% to -1.47%.

Going from `CNC(=O)Cc1noc(Cc2ccc3c(c2)CCCC3)n1` to `COCc1nc(CNC(=O)c2cc(C)c(C)[nH]c2=O)no1`, the cytotoxicity at 10 µM rises from -14.1% to 4.19%.

Compared with `Cc1noc([C@@H]2C[C@H]3OCC[C@H]3N(Cc3ccoc3)C2)n1`, `CC(C)N1[C@H](CN2CCCC2)C[C@@H]2CN(C(=O)c3ccoc3)CC[C@@H]21` is lower in cytotoxicity at 10 µM: -71.4% for the first, -135% for the second.

First: COCC(=O)N1CCc2ncc(Cn3cncn3)n2CC1
Second: CC(C)C(=O)NC1COC2(CCN(Cc3cccnc3)CC2)C1 (stereo unspecified)
The cytotoxicity at 10 µM of the first is lower: -81% for the first, 2.11% for the second.

Going from `CN1CC(=O)N(c2ccsc2)CC12CCN(C(=O)c1ccc[nH]1)C2` (stereo unspecified) to `NC(=O)C1CCN(C(=O)c2ccn(-c3ccc(F)cc3)n2)C1` (stereo unspecified), the cytotoxicity at 10 µM rises from -71.8% to -6.02%.

Going from `Oc1cccc2ccc(CN3CCC4(CCNCC4)C3)nc12` to `Cc1ccc(CN2CCC[C@]3(C(=O)O)CN(c4ncccn4)C[C@@H]3C2)o1`, the cytotoxicity at 10 µM falls from -6.19% to -11.3%.

Compared with `O=C(c1ccc(C(F)(F)F)cc1)N1C[C@@H](CN2CCCCC2)[C@@H](CO)C1`, `O=C(c1ccc(S(=O)(=O)N2CCSCC2)cc1)N1CCC(O)C1` (stereo unspecified) is higher in cytotoxicity at 10 µM: 0.313% for the first, 4.91% for the second.

Compared with `CCNC(=O)[C@@H]1C[C@@H](NC(=O)c2ccc(C)cc2O)CN1CCCSC`, `CCOC(=O)c1n[nH]cc1-c1cncn1CCCn1nc(C)cc1C` is higher in cytotoxicity at 10 µM: -125% for the first, -2.73% for the second.

Compared with `Cc1cc(C)c2ncn(CC(C)(C)CO)c(=O)c2c1`, `COc1ccc(CN(Cc2cncn2C)CC2CCCO2)cc1OC` (stereo unspecified) is lower in cytotoxicity at 10 µM: 15.4% for the first, -3.06% for the second.

Going from `CN(Cc1ccc(C(=O)Nc2sccc2C#N)cc1)Cc1ccno1` to `c1ccc(Oc2cc(CNCC3CNc4ccnn4C3)ccn2)cc1` (stereo unspecified), the cytotoxicity at 10 µM rises from -1.65% to 3.1%.

Going from `Cc1ccc([C@]2(O)CC[C@H]3CN(Cc4cccc(F)c4F)C[C@H]32)nc1` to `Cc1cc(C[C@@H]2CCC[C@H]2NCc2cccc(F)c2F)on1`, the cytotoxicity at 10 µM rises from -8.38% to -0.474%.

Compound `Cc1cccc(C(=O)N2CCc3ncnc(C4CCOC4)c3CC2)n1` (stereo unspecified) has a cytotoxicity at 10 µM of -69.8%.
